Screening data: PubChem BioAssay, several laboratories
KCC2 mod = KCC2 (human) Cl- transport modulation; Q9H2X9; B-score of Tl+ flux slope (higher = more flux/activation; lower = inhibition) at 10 µM; KCC2 cells, thallium flux FluoZin-2 fluorescence; 190,000 tested, 2.2% active;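 active means thallium flux slope and its plate-corrected score both differing from the plate sample mean at a set confidence after two filtering rounds, in either direction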;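 further: slope of fluorescence scaled to starting intensity during 10 to 20 s after thallium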
Target sequence (Q9H2X9 whole entry, looked up): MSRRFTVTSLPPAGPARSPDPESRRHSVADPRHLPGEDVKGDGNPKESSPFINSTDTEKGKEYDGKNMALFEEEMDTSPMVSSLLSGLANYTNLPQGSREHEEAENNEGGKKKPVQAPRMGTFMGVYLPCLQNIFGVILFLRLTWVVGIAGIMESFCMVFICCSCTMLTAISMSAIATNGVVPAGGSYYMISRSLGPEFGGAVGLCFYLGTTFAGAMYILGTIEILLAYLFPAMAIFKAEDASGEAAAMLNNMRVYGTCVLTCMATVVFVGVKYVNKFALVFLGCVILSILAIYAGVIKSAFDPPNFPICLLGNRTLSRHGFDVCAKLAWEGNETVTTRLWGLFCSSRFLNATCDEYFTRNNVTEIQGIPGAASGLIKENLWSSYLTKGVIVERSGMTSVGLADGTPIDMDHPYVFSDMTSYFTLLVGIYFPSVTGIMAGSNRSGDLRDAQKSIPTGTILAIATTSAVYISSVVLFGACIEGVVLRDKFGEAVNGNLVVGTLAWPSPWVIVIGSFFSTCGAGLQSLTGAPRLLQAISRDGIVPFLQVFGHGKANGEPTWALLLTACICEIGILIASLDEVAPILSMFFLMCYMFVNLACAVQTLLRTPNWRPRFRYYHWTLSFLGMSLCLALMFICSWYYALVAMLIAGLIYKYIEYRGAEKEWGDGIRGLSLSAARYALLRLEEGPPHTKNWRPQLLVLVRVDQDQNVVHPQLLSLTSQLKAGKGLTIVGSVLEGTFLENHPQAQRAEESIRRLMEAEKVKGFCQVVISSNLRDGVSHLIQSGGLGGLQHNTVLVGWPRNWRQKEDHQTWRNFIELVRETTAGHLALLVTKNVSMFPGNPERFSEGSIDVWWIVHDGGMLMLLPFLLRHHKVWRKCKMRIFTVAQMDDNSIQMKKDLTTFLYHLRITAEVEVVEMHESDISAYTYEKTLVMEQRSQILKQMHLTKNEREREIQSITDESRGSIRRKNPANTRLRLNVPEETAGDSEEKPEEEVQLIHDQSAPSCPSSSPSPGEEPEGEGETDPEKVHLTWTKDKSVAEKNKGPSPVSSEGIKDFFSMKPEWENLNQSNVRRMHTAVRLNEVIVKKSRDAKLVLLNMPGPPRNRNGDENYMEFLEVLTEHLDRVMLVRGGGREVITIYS
Diaph act CS = diaphorase activation or chemical reduction counter-screen; AID 1229; activation factor at 20 µM; 190,000 tested, 0.005% active; Diaphorase/resazurin coupled assay, resorufin fluorescence, 16 min; stronger effect = higher value; 1 = vehicle wells, 0 = NADH-free wells;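 active means diaphorase activity raised at least twofold by the compound at 20 µM; inactive means activation factor below 2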
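System – purified diaphorase enzyme from Clostridium kluyveri · Input – enzyme 0.07 U/mL final · Also added – final NADH 0.114 mM, resazurin 0.1 mM · Measured by – fluorescence of resorufin, 544 nm excitation, 590 nm emission · Timing – 16 min enzyme reaction, ambient temperature · Measure – resorufin increase flagging diaphorase activators or reducers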
WT yeast gro inh = growth inhibition of WT yeast, mitochondrial fusion screen; mitochondrial fusion phenotypic screen, WT strain; inhibition, % at 10 µM; 190,000 tested, 2.1% active; in the data active means inhibition above about 58%; tested in S. cerevisiae
Lmaj promast = reduces viability of Leishmania major promastigotes. resazurin fluorescence viability. inhibition, % at 10 µM. 200,000 tested, 9% active. AID 1063; in the data active means inhibition above about 50%;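 further: promastigotes grown with compound for 44 hours at 28 °C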
Diaph inh CS = counter-screen for diaphorase-based assays: diaphorase inhibitors and chemical oxidizers | inhibition, % at 20 µM | AID 1217 | diaphorase resazurin-to-resorufin fluorescence, NADH, 16 min; bacterial (C. kluyveri) enzyme, not human | 190,000 tested, 0.69% active;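 active means primary screen inhibition at 20 µM above a set limit, cut at about 50% in these data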;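 further: plate controls were DMSO with full reaction for no effect and wells lacking NADH for full effect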
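Test system: bacterial diaphorase enzyme (C. kluyveri); Quantity: 0.14 U/mL diaphorase, enzyme working solution; Times: reaction incubation of 16 min at room temperature; Measured by: fluorescence of resorufin formed from resazurin, Ex 544/Em 590 nm; Benchmarks: positive control minus NADH, DMSO neutral control.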
ROMK primary = modulators of human ROMK potassium channel | P48048 | Tet-inducible ROMK, thallium flux fluorescence; actives lie on both sides | B-score at 10 µM | 130,000 tested, 2% active | AID 1918;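 active means signal ratio slope over the read window, or its plate-corrected B-score, at least 3 SD from the plate mean, either direction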;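 further: B-score of the F/F0 ratio slope over 7 to 12 s after thallium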
Numbers without * were called inactive; / = no result given. Rows were chosen to be rich in hits. Some 12% of all compounds tested hit in one or more screens of this group.

SMILES	KCC2 mod	Diaph act CS	WT yeast gro inh	Lmaj promast	Diaph inh CS	ROMK primary
O=c1c2ccccc2nc2n1CC/C2=C/N1CCN(c2cccc(C(F)(F)F)c2)CC1	0.29	0.6	14	55*	35	0.53
Cc1ccc(NC(=O)Cc2nnc(SCC(=O)c3ccc(Br)cc3)n2C)cc1Cl	0.6	1.1	8	5	-14	0.25
O=C(NC1CCCC1)c1cc(COc2ccc3ncccc3c2)on1	0.39	/	/	/	/	/
Cc1ccn2cc(C(=O)Nc3nnc(C)s3)nc2c1	0.079	0.7	5	-3	32	/
CC(C)CCNC(=O)NC(=O)Cn1cc(C(F)(F)F)ccc1=O	/	0.9	-5	-2	14	/
Clc1ccc2nc(N3CCNCC3)nc(-c3ccccc3)c2c1	0.82	1	2	101*	-4	-0.32
O=C(Cn1c(=O)sc2ccccc21)Nc1ccccc1C(=O)O	0.043	0.8	4	-5	16	/
CCCCSc1nnc(-c2ccccc2)c2ccccc12	-0.24	0.8	82*	7	16	/
c1ccc(N2CCN(c3ncccn3)CC2)cc1	0.8	0.9	-23	-4	8	/
Cc1cc(=O)oc(C)c1C(=O)Nc1cccnc1Cl	-0.47	/	/	/	/	/
CNC(=O)c1nc(C)n(-c2cc(Cl)ccc2Cl)n1	1.4	1.1	-17	-7	-5	/
CC(=O)c1cc(-c2ccccc2)n(CCC(=O)NC2CCCCC2)c1C	0.15	0.9	-4	83*	7	-0.19
Cc1nc(C(=O)Nc2cccc(Cl)c2)nn1-c1cc(OC(C)C)c(Cl)cc1Cl	/	0.8	67*	0	24	/
Cc1ccn2cc(CSc3ccccc3)nc2c1	-1	0.8	60*	71*	16	-0.063
Cc1cccn2c(=O)c(/C=C(\C#N)C(N)=O)c(N3CCN(Cc4ccc5c(c4)OCO5)CC3)nc12	-2.8	0.9	-23	65*	11	/
Cc1cc2c3c(c1)C(C)(c1ccccc1)CC(C)(C)N3C(=O)C21C(C#N)=C(N)OC2=C1C(=O)CC(C)(C)C2 (stereo not drawn)	/	0.9	28	51*	8	-2.6
CNc1ccc2nnc(C(F)(F)C(F)(F)C(F)(F)F)n2n1	-0.29	1.1	-3	-7	-11	0.44
CCOC(=O)c1c(C)nc2sc3c(=O)n(-c4ccc(C)cc4)cnc3c2c1-c1ccc(OC)cc1	/	0.8	7	0	21	/
Cc1ccc2c(c1)C=CC(C)(C)S2(=O)=O	-0.37	0.9	-24	-7	12	1
O=C(COC(=O)c1ccccc1[N+](=O)[O-])c1ccc(C2CCCCC2)cc1	-1.2	1	60*	-3	2	/
Fc1cccc(NC(=S)NNc2c3ccccc3nc3ccccc23)c1	0.43	0.9	76*	15	5	0.4
CCCCC1OC2(C)OC(=N)C1(C#N)C(C#N)(C#N)C2c1ccccc1 (stereo not drawn)	-0.08	0.4	0	13	58*	0.01
Cc1nc2c(C(=O)NCc3ccc4c(c3)OCO4)c[nH]n2c(=O)c1Cl	-0.8	0.8	6	-8	20	/
CN(c1ccccc1)S(=O)(=O)c1ccc(C(=O)N2CCc3ccccc3C2)cc1	-2	1	-28	96*	3	-0.47
CCN1C(=O)C(C)S/C1=N\S(=O)(=O)c1ccc(F)cc1 (stereo not drawn)	0.01	1	9	-3	4	-0.37
SMILES	KCC2 mod	Diaph act CS	WT yeast gro inh	Lmaj promast	Diaph inh CS	ROMK primary
COc1cccc(CNC(=O)CNC(=S)N(Cc2ccccc2)Cc2ccccc2F)c1	-1.1	0.9	72*	25	9	0.27
COc1cc(/C=N/Nc2nc(Nc3ccccc3)nc(-n3nc(C)cc3C)n2)cc(OC)c1OC	-0.21	0.9	2	100*	10	-0.98
CC1=CC(C)(C)n2c(O)c(N=NC(N)=S)c3c(C)c(C)cc1c32	0.17	/	/	/	/	/
CCn1c(COc2ccc(OC)cc2)nc2ccccc21	-3	1	-3	2	4	/
CN(C)CCCN(C(=O)c1sc2ccccc2c1Cl)c1nc2ccc(F)cc2s1	-2.3	1	64*	72*	3	/
Cn1cc(SCC(=O)NCc2ccc3c(c2)OCO3)c2ccccc21	-1	0.7	11	2	27	/
COC(=O)CC(N)c1ccc(OC)c2ccccc12 (stereo not drawn)	0.94	1	/	-1	4	/
COc1ccc2c(c1)CCc1c-2n[nH]c1C(=O)O	-0.42	0.9	72*	13	8	-0.52
CC(C)(C)c1nnc(N/N=C/c2cc(Br)ccc2O)n(N)c1=O	1.1	0.7	16	98*	26	-0.63
COC(=O)c1c(NC(=O)CCC(=O)O)sc(Cc2ccccc2)c1C	-0.91	/	/	/	/	1.5
CCN(CC)C(=O)C(=O)c1cccn1-c1cccc(-n2cccc2C(=O)C(=O)N(CC)CC)c1C#N	/	1	-15	4	2	-0.79
O=[N+]([O-])c1ccc(C2CCCC/C2=N/OCc2ccc(F)cc2)c([N+](=O)[O-])c1 (stereo not drawn)	0.79	1.1	14	54*	-11	/
N=c1c2c(n(Cc3cccc(Cl)c3)c3c1CCC3)CCCC2	0.75	0.9	62*	100*	8	-0.76
c1ccc(Cn2c(CNc3nc4ccccc4n3CCN3CCOCC3)nc3ccccc32)cc1	/	0.8	1	59*	18	-1.6
Cc1nn(-c2ccccc2)c(Cl)c1C(=O)NCC(C)C	0.082	0.9	-7	4	10	/
O=[N+]([O-])c1ccc(O)c2cccnc12	0.56	0.9	-8	4	8	-0.23
O=C(CSc1nc2ccccc2o1)c1cc2ccccc2oc1=O	-0.072	0.8	29	-1	20	/
COc1cc(C=C(C(C)=O)C(C)=O)ccc1O	/	0.9	-10	63*	10	/
CCOC(=O)c1sc(Nc2nc(OC)cc(OC)n2)nc1C	0.074	0.9	15	54*	8	-0.29
Cc1cc(Br)ccc1OCCCCN1CCCCC1	1	0.9	32	100*	10	-1.6
O=C(CNC(=O)c1ccccc1Br)N/N=C/c1ccc(O)cc1	-0.99	1.1	-14	3	-8	-0.91
O=S(=O)(c1ccccc1)N1CCN=C1SCc1cccc(Cl)c1	-1.6	0.8	54	22	22	-0.16
Cc1ccc(Oc2cc(NC(=O)CCCn3nc([N+](=O)[O-])c(Cl)c3C)cc([N+](=O)[O-])c2)cc1	0.53	0.9	23	24	12	-0.17
